# ABCB6 inh MLPCN: ABCB6 transporter inhibitors, primary screen, K562-ABCB6 cells, flow cytometry, MLPCN library. ATP-binding cassette sub-family B member 6 (Homo sapiens), Q9NP58. K562-ABCB6 porphyrin accumulation, 1 h; hits give low values. fluorescence ratio to DMSO, % at 10 µM. 360,000 compounds, 0.19% hits. AID 602162, 2011;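 active = fluorescence ratio to DMSO below 75%, the collection mean minus 3 SD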;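 also: signal is porphyrin accumulated inside mitochondria; 100% equals median channel fluorescence of DMSO control wells; lower ratio means ABCB6 inhibition with less porphyrin fluorescence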
# HIF act: HIF pathway transcriptional activators, primary screen, cell-based, U2OS HRE-luciferase, luminescence. activation, % at 7.5 µM (by protocol). 300,000 compounds, 0.32% hits. U2OS HRE-luciferase reporter; normalized: DMSO 0%, desferrioxamine 100%;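 active = mean activation of at least 10% of the iron chelator positive control signal, with at least half of replicates also reaching 10%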
# SR-BI uptake up: activators of SR-BI mediated DiI-HDL uptake, primary screen, ldlA[mSR-BI] CHO cells, DiI fluorescence; 3 h; 100 = double the neutral-control signal; activation, % at 12.5 µM; 320,000 compounds, 0.096% hits; AID 504775, 2011;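 active = mean replicate activation of at least 60% and every replicate at or above 60%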;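 also: 0% = median plate neutral-control signal and 100% = twice that signal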
#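 Test system: SR-BI-overexpressing, LDLR-lacking CHO cells. Measured by: DiI fluorescence, bottom read. Medium: Ham's F12 with 0.5% BSA, HEPES 25 mM, pH 7.4. Timing: 3 h uptake period with compound, 37 °C.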
# GAA850 FXN act: FXN promoter activators, primary screen, cell-based, luciferase luminescence, HEK293 lucGAA850 | AID 540364, 2011 | activation, % at 6 µM | HEK293 lucGAA850 FXN promoter luciferase reporter, 24 h; percent of 10 µM SAHA response | 360,000 compounds, 0.56% hits;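 active = activation above the average of all compounds screened plus 3 SD, cutoff fixed separately per campaign, cut at about 7.5% in these data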;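 also: 0% = DMSO wells and 100% = 10 µM SAHA wells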
# AHR act: AHR activators, primary screen, cell-based, luminescence, luciferase reporter, human; Aryl hydrocarbon receptor (Homo sapiens), P35869; AHR-responsive luciferase reporter cells; activation, % at 5 µM; 320,000 compounds, 2.5% hits; in the data active = activation above about 47%;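 also: 0% = vehicle wells and 100% = reference agonist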
# Target sequence (P35869 whole entry, looked up): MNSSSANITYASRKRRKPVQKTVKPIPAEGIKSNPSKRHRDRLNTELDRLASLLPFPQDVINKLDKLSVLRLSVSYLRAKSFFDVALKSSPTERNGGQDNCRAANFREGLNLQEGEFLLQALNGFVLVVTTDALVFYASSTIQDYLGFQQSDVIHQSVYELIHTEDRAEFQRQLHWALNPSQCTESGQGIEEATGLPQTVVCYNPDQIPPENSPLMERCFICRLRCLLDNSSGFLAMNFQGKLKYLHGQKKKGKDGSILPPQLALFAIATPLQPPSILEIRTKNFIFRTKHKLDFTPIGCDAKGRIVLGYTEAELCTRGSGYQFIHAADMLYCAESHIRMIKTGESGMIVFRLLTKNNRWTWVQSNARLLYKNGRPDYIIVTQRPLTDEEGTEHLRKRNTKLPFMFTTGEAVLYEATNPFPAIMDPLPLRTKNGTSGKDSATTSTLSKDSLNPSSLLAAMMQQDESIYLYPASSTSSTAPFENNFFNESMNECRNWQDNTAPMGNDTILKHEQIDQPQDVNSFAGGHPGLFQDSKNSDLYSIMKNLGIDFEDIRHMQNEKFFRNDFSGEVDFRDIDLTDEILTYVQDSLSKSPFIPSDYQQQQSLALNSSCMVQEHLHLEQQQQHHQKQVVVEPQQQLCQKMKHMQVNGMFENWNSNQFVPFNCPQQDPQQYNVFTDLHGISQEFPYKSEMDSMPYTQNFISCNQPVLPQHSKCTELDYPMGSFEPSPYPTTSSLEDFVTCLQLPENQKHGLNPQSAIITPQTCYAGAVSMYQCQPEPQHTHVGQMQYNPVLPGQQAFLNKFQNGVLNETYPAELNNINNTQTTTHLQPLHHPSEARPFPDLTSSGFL
# SR-BI DiI inh: inhibitors of SR-BI mediated HDL lipid uptake, primary screen, ldlA[mSR-BI] cells, fluorescence, single point. Scavenger receptor class B member 1 (Mus musculus), Q61009. ldlA[mSR-BI] CHO cells, DiI-HDL uptake fluorescence, 3 h. inhibition, % at 12.5 µM. 320,000 compounds, 0.96% hits. AID 488896, 2010;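 active = mean replicate inhibition of at least 70% and a set share of replicates each scoring 70 or more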;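 also: 0% = median of neutral control wells and 100% = median of positive control wells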
# ABCB6 blocker 1: ABCB6 transporter inhibitors, confirmation, K562-ABCB6 cells, flow cytometry, cherry pick 1. shares compounds with ABCB6 inh MLPCN. ratio response (% of DMSO), % at 10 µM. 700 tested, under 10 active. K562-ABCB6 porphyrin accumulation, 1 h; hits give low values;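 active = repeat-averaged ratio response below 75% of DMSO, the collection mean minus 3 SD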;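 also: median porphyrin fluorescence at 575 nm with 488 nm excitation from mitochondria; lower ratio means less porphyrin signal so ABCB6 inhibition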
# K562 vector FC: empty-vector K562 compound effect – cell-based, flow cytometry, cherry pick set 2, counter-screen for ABCB6 inhibitor project, dose response; shares compounds with ABCB6 inh MLPCN; K562 empty-vector cells, flow cytometry fluorescence, 1 h; percent response (fluorescence), % at 100 µM; 25 tested, under 10 active; AID 624484, 2012;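 active = compounds whose half-maximal effective concentration is below 100 µM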
# Starred values were filed as active, the others as inactive; · = not tested or not shown. In the library only some 3.9% were active in any assay of this set; here they are far more common.
SMILES,ABCB6 inh MLPCN,HIF act,SR-BI uptake up,GAA850 FXN act,AHR act,SR-BI DiI inh,ABCB6 blocker 1,others
Fc1ccc(Nc2nc(NCc3ccccc3)nc3ccsc23)cc1,95,·,·,0,·,·,·,
Cc1cccc(-c2cc(C(=O)NCc3ccccn3)c3ccccc3n2)c1,100,0,-53,2,17,53,·,
Clc1ccccc1-c1nnc2sc(C3COc4ccccc4O3)nn12 (centres undefined),44*,·,10,2,2,-10,100,
Cc1nc(-c2cccnc2)sc1C(N)=O,99,0,-2,-3,0,2,·,
CC1(C(=O)NS(=O)(=O)c2ccc(C#N)cc2)CCN1C(=O)C1(c2ccc(Cl)cc2)CC1 (centres undefined),101,·,·,0,·,·,100,
O=C(COc1cccc(C(F)(F)F)c1)Nc1ccc(S(=O)(=O)N2CCCC2)cc1,60*,0,-24,-1,0,24,102,
O=C(C1CCN(c2ncnc3c2nc2n3CCCCC2)CC1)N1CCN(c2ccccc2F)CC1,106,1,-29,0,1,29,·,
CC1CCCCN1S(=O)(=O)c1ccc(N(C(=O)c2cnccn2)C(C(=O)NC2CCCC2)c2cccs2)cc1 (centres undefined),70*,0,3,6,-4,-3,101,
O=C(OCC(=O)N1CCc2ccccc21)c1cc(S(=O)(=O)N2CCOCC2)ccc1F,100,·,-11,2,·,11,·,
N#CCCN/N=C(\Cc1nc2ccccc2[nH]1)c1ccccc1,61*,0,4,0,13,-4,108,
COc1ccc(NC(=O)c2cc(-c3cc(Cl)ccc3C)n[nH]2)c(OC)c1,97,·,·,2,·,·,·,
O=C(NC(=S)Nc1ccccc1N1CCCCC1)c1ccc(F)cc1Cl,102,0,-46,2,6,46,·,
Cc1ccc(OCc2nnc(SC(C)C(=O)O)n2-c2ccccc2)cc1 (centres undefined),99,-10,-16,0,3,16,·,
COc1ccc(Cl)c2c1[nH]c1nc(SCc3cccnc3)nnc12,100,0,0,-1,32,0,·,
CCOC(=O)C1CCCN(C(=O)c2cn(C)c3ccc(S(=O)(=O)N4CCCC4)cc3c2=O)C1 (centres undefined),57*,·,-9,-1,0,9,102,
CCC(=O)Nc1ccc(C(=O)CSc2nc3ccc(C)cc3[nH]2)cc1,92,1,-12,1,34,12,·,
O=C(NCCCn1ccnc1)c1ccncc1,96,0,24,0,9,-24,·,
COc1ccc(OC)c(NC(=O)c2nc(S(=O)(=O)Cc3ccccc3)ncc2Cl)c1,83,-6,13,7,2,-13,·,K562 vector FC=594
Cc1ccc(S(=O)(=O)Cc2ccc(C(=O)N3CCC(C(N)=O)CC3)o2)cc1,55*,-1,8,2,2,-8,98,
O=C(Nc1cccc(Oc2ccccc2)c1)C1Cc2c(-c3ccccc3)ccnc2O1 (centres undefined),93,·,·,0,·,·,101,
Cc1cnc(C(=O)N2CCCC(N3CCN(c4ccccc4C)CC3)C2)cn1 (centres undefined),90,0,7,1,3,-7,·,
COc1ccc(Nc2n[nH]c(C)c2[N+](=O)[O-])cc1,93,2,7,4,0,-7,·,
CCOc1ccc(CONS(=O)(=O)c2ccc(NC(C)=O)cc2)cc1Cl,101,0,12,1,6,-12,·,
CCCc1nnc(NC(=O)c2nc(S(=O)(=O)Cc3cccc(C)c3)ncc2Cl)s1,101,0,15,0,-1,-15,·,K562 vector FC=250
COc1ccc(C)cc1NC(=O)COCC(=O)O,69*,0,6,0,2,-6,101,
SMILES,ABCB6 inh MLPCN,HIF act,SR-BI uptake up,GAA850 FXN act,AHR act,SR-BI DiI inh,ABCB6 blocker 1,others
CC(C)(C)c1ccc(CC(=O)N2CCC2(C)C(=O)NS(=O)(=O)c2ccccc2Cl)cc1 (centres undefined),99,·,·,0,·,·,98,
CC(=O)c1cccc(NC(=O)CN2C(=O)NC3(CCCCCCC3)C2=O)c1,61*,0,5,-1,1,-5,99,
C#CCOc1ccccc1CNC1CCN(Cc2ccccc2)CC1,57*,-1,22,1,1,-22,98,
O=C(c1cccs1)N1CCC(c2nc3c(nnn3Cc3cccc(Cl)c3)c(=O)[nH]2)CC1,101,0,·,-3,-1,·,99,
COC(=O)c1ccccc1NC(=O)c1sc(N)nc1C,96,·,·,1,2,·,·,
CCn1c(/C=C/c2ccc(F)cc2)nc2ccccc2c1=O,103,0,-30,2,21,30,·,
COc1ccc(CCCNC(=O)C2(C)Cc3c(-c4ccc(C(N)=O)cc4)ccnc3O2)cc1 (centres undefined),71*,·,·,1,·,·,98,
Cn1c(/C=C/c2ccccc2)nc2ccccc2c1=O,99,-9,2,6,24,-2,·,
Cc1cccc(C)c1OCc1cc(C(=O)NC2CCC(O)CC2)no1 (centres undefined),103,0,-5,1,-2,5,·,
CCOC(=O)NC1(NCc2ccccc2)Oc2ccccc2O1,104,·,18,5,0,-18,·,
COc1ccc(NC(=O)c2ccccc2NC(=O)CSc2ccc(C)cc2)cc1,58*,0,5,2,2,-5,101,
CCCNC(=O)Cn1cnc2sc(C(=O)Nc3cc(OC)c(OC)c(OC)c3)c(C)c2c1=O,101,0,-38,-2,-2,38,97,
Cc1ccc(N=Nc2ccc(O)c3ncccc23)cc1C,101,7,-5,2,46,5,·,

# Assay outcomes deposited in PubChem BioAssay by several laboratories.
